Laboratory results: paper PMC9090800 (RSC Advances, 2018)
≈ marks a conversion by molar mass, not a printed value.

Experiments:
Assay type in all cases: cell-based
C. albicans (ATCC 90028) = test: In vitro anticandidal activity, broth dilution; details: Candida albicans, ATCC90028, 24 h, read-out: IC50 ± S.D, C. albicans
How it was run: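 Broth dilution followed the NCCLS protocol. Test compound in DMSO was diluted in PBS, then tested at 1000 to 7.8 μg mL−1 in SD broth with about 2.5 × 10^3 cells per mL in 96-well plates. Plates were shaken 24 h at 30 °C, 150 rpm, and read at OD580. IC50 was the concentration halving absorbance versus untreated cells, taken from a log10 concentration versus % inhibition plot. Triplicates were run on separate occasions, with fluconazole as positive control.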

Hemolytic assay = details: human, human red blood cells (erythrocyte suspension in PBS)
How it was run: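 Fresh human blood was collected in EDTA and spun 10 min at 2000 rpm. Erythrocytes were washed three times in PBS and made to a 10% (v/v) suspension, then diluted 1:10. Equal volumes of cells and test compound dilution series in PBS were incubated in triplicate for 1 h at 37 °C and re-centrifuged. Supernatant A450 was expressed relative to buffer (0%) and 1% Triton X-100 (100% lysis). Fluconazole was the reference.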

[1] = system: human embryonic kidney (HEK-293) cells; test: Cytotoxicity by MTT assay; details: HEK-293, 100 μg mL^−1, 24 h
How it was run: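 HEK-293 cells grown as monolayers in DMEM with 10% FBS, penicillin and streptomycin, 37 °C, 5% CO2, at most 30 passages. Seeded at about 8 × 10^3 cells per well, 24 h before dosing. Test compound (DMSO stock diluted in PBS) given at 10–200 μg mL−1 for 24 h at 37 °C. Serum-free medium, then MTT (5 mg mL−1 in PBS), 4 h. Formazan dissolved in DMSO, A570 read. Triplicate; viability relative to untreated cells.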

| SMILES | IC50 (C. albicans (ATCC 90028)) [µg/mL] | hemolysis at 1 h, 1000 μg mL^−1 (Hemolytic assay) [%] | cell viability (MTT) [1] |
| --- | --- | --- | --- |
| CCOC(=O)c1nc2ccccc2c(=O)n1Cc1cn(-c2cccc(C)c2)nn1 [Compound 5i, Ethyl 4-oxo-3-((1-m-tolyl-1H-1,2,3-triazol-4-yl)methyl)-3,4-dihydroquinazoline-2-carboxylate] | 353 ± 11.1 (≈ 905 µM) | – | – |
| O=C(O)c1nc2ccccc2c(=O)n1Cc1cn(-c2ccc(F)cc2)nn1 [Compound 6m, 3-((1-(4-Fluorophenyl)-1H-1,2,3-triazol-4-yl)methyl)-4-oxo-3,4-dihydroquinazoline-2-carboxylic acid] | 172 ± 5.3 (≈ 471 µM) | – | – |
| COc1ccc(-n2cc(Cn3c(C(=O)O)nc4ccccc4c3=O)nn2)cc1 [Compound 6o, 3-((1-(4-Methoxyphenyl)-1H-1,2,3-triazol-4-yl)methyl)-4-oxo-3,4-dihydroquinazoline-2-carboxylic acid] | 125 ± 5.9 (≈ 331 µM) | – | – |
| Cc1cccc(-n2cc(Cn3c(C(=O)O)nc4ccccc4c3=O)nn2)c1 [Compound 6i, 4-Oxo-3-((1-m-tolyl-1H-1,2,3-triazol-4-yl)methyl)-3,4-dihydroquinazoline-2-carboxylic acid] | 133 ± 4.2 (≈ 369 µM) | – | – |
| CCOC(=O)c1nc2ccccc2c(=O)n1Cc1cn(-c2ccc(C(=O)O)cc2)nn1 [Compound 5q, 4-(4-((2-(ethoxycarbonyl)-4-oxoquinazolin-3(4H)-yl)methyl)-1H-1,2,3-triazol-1-yl)benzoic acid] | 342 ± 5.7 (≈ 816 µM) | – | – |
| COc1ccccc1-n1cc(Cn2c(C(=O)O)nc3ccccc3c2=O)nn1 [Compound 6e, 3-((1-(2-Methoxyphenyl)-1H-1,2,3-triazol-4-yl)methyl)-4-oxo-3,4-dihydroquinazoline-2-carboxylic acid] | 48.2 ± 3.2 (≈ 128 µM) | < 20 | no significant decrease in cell viability |
| O=C(O)c1nc2ccccc2c(=O)n1Cc1cn(-c2cccc([N+](=O)[O-])c2)nn1 [Compound 6k, 3-((1-(3-Nitrophenyl)-1H-1,2,3-triazol-4-yl)methyl)-4-oxo-3,4-dihydroquinazoline-2-carboxylic acid] | 701 ± 23.6 (≈ 1790 µM) | – | – |
| CCOC(=O)c1nc2ccccc2c(=O)n1Cc1cn(-c2cccc([N+](=O)[O-])c2)nn1 [Compound 5k, Ethyl 3-((1-(3-nitrophenyl)-1H-1,2,3-triazol-4-yl)methyl)-4-oxo-3,4-dihydroquinazoline-2-carboxylate] | 143 ± 2.5 (≈ 339 µM) | – | – |
| CCOC(=O)c1nc2ccccc2c(=O)n1Cc1cn(-c2ccccc2)nn1 [Compound 5a, Ethyl 4-oxo-3-((1-phenyl-1H-1,2,3-triazol-4-yl)methyl)-3,4-dihydroquinazoline-2-carboxylate] | 228 ± 3.8 (≈ 607 µM) | – | – |
| O=C(O)c1nc2ccccc2c(=O)n1Cc1cn(-c2ccccc2Cl)nn1 [Compound 6b, 3-((1-(2-Chlorophenyl)-1H-1,2,3-triazol-4-yl)methyl)-4-oxo-3,4-dihydroquinazoline-2-carboxylic acid] | 169 ± 3.4 (≈ 442 µM) | – | – |
| Cc1ccc(-n2cc(Cn3c(C(=O)O)nc4ccccc4c3=O)nn2)cc1 [Compound 6n, 4-Oxo-3-((1-p-tolyl-1H-1,2,3-triazol-4-yl)methyl)-3,4-dihydroquinazoline-2-carboxylic acid] | 87 ± 4 (≈ 241 µM) | < 20 | no significant decrease in cell viability |
| OC(Cn1cncn1)(Cn1cncn1)c1ccc(F)cc1F [FLC, fluconazole, reference compound] | 15.6 ± 2.2 (≈ 50.9 µM) | 78.1 | – |
| CCOC(=O)c1nc2ccccc2c(=O)n1Cc1cn(-c2ccc(F)cc2)nn1 [Compound 5m, Ethyl 3-((1-(4-fluorophenyl)-1H-1,2,3-triazol-4-yl)methyl)-4-oxo-3,4-dihydroquinazoline-2-carboxylate] | 209 ± 6.5 (≈ 532 µM) | – | – |
| CCOC(=O)c1nc2ccccc2c(=O)n1Cc1cn(-c2ccccc2C)nn1 [Compound 5d, Ethyl 4-oxo-3-((1-o-tolyl-1H-1,2,3-triazol-4-yl)methyl)-3,4-dihydroquinazoline-2-carboxylate] | 297 ± 5.9 (≈ 763 µM) | – | – |
| O=C(O)c1nc2ccccc2c(=O)n1Cc1cn(-c2ccc([N+](=O)[O-])cc2)nn1 [Compound 6p, 3-((1-(4-Nitrophenyl)-1H-1,2,3-triazol-4-yl)methyl)-4-oxo-3,4-dihydroquinazoline-2-carboxylic acid] | 789 ± 16.4 (≈ 2010 µM) | – | – |
| O=C(O)c1nc2ccccc2c(=O)n1Cc1cn(-c2cccc(Cl)c2)nn1 [Compound 6g, 3-((1-(3-Chlorophenyl)-1H-1,2,3-triazol-4-yl)methyl)-4-oxo-3,4-dihydroquinazoline-2-carboxylic acid] | 100 ± 4 (≈ 263 µM) | – | – |

| SMILES | IC50 (C. albicans (ATCC 90028)) [µg/mL] | hemolysis at 1 h, 1000 μg mL^−1 (Hemolytic assay) [%] | cell viability (MTT) [1] |
| --- | --- | --- | --- |
| Cc1ccccc1-n1cc(Cn2c(C(=O)O)nc3ccccc3c2=O)nn1 [Compound 6d, 4-Oxo-3-((1-o-tolyl-1H-1,2,3-triazol-4-yl)methyl)-3,4-dihydroquinazoline-2-carboxylic acid] | 131 ± 4.3 (≈ 363 µM) | – | – |
| O=C(O)c1ccc(-n2cc(Cn3c(C(=O)O)nc4ccccc4c3=O)nn2)cc1 [Compound 6q, 3-((1-(4-Carboxyphenyl)-1H-1,2,3-triazol-4-yl)methyl)-4-oxo-3,4-dihydroquinazoline-2-carboxylic acid] | 916 ± 15.5 (≈ 2340 µM) | – | – |
| CCOC(=O)c1nc2ccccc2c(=O)n1Cc1cn(-c2ccccc2OC)nn1 [Compound 5e, Ethyl 3-((1-(2-methoxyphenyl)-1H-1,2,3-triazol-4-yl)methyl)-4-oxo-3,4-dihydroquinazoline-2-carboxylate] | 18.6 ± 3.4 (≈ 45.9 µM) | < 20 | no significant decrease in cell viability |
| O=C(O)c1nc2ccccc2c(=O)n1Cc1cn(-c2cccc(F)c2)nn1 [Compound 6h, 3-((1-(3-Fluorophenyl)-1H-1,2,3-triazol-4-yl)methyl)-4-oxo-3,4-dihydroquinazoline-2-carboxylic acid] | 135 ± 2.4 (≈ 369 µM) | – | – |
| CCOC(=O)c1nc2ccccc2c(=O)n1Cc1cn(-c2cccc(F)c2)nn1 [Compound 5h, Ethyl 3-((1-(3-fluorophenyl)-1H-1,2,3-triazol-4-yl)methyl)-4-oxo-3,4-dihydroquinazoline-2-carboxylate] | 510 ± 6.4 (≈ 1300 µM) | – | – |
| CCOC(=O)c1nc2ccccc2c(=O)n1Cc1cn(-c2ccc(OC)cc2)nn1 [Compound 5o, Ethyl 3-((1-(4-methoxyphenyl)-1H-1,2,3-triazol-4-yl)methyl)-4-oxo-3,4-dihydroquinazoline-2-carboxylate] | 394.3 ± 1.7 (≈ 973 µM) | – | – |
| O=C(O)c1nc2ccccc2c(=O)n1Cc1cn(-c2ccccc2)nn1 [Compound 6a, 4-Oxo-3-((1-phenyl-1H-1,2,3-triazol-4-yl)methyl)-3,4-dihydroquinazoline-2-carboxylic acid] | 119 ± 7.6 (≈ 342 µM) | – | – |
| COc1cccc(-n2cc(Cn3c(C(=O)O)nc4ccccc4c3=O)nn2)c1 [Compound 6j, 3-((1-(3-Methoxyphenyl)-1H-1,2,3-triazol-4-yl)methyl)-4-oxo-3,4-dihydroquinazoline-2-carboxylic acid] | 214 ± 11 (≈ 568 µM) | – | – |
| O=C(O)c1nc2ccccc2c(=O)n1Cc1cn(-c2ccccc2[N+](=O)[O-])nn1 [Compound 6f, 3-((1-(2-Nitrophenyl)-1H-1,2,3-triazol-4-yl)methyl)-4-oxo-3,4-dihydroquinazoline-2-carboxylic acid] | 701 ± 23.6 (≈ 1790 µM) | – | – |
| O=C(O)c1nc2ccccc2c(=O)n1Cc1cn(-c2ccc(Cl)cc2)nn1 [Compound 6l, 3-((1-(4-Chlorophenyl)-1H-1,2,3-triazol-4-yl)methyl)-4-oxo-3,4-dihydroquinazoline-2-carboxylic acid] | 221 ± 11.2 (≈ 579 µM) | – | – |
| CCOC(=O)c1nc2ccccc2c(=O)n1Cc1cn(-c2ccc([N+](=O)[O-])cc2)nn1 [Compound 5p, Ethyl 3-((1-(4-nitrophenyl)-1H-1,2,3-triazol-4-yl)methyl)-4-oxo-3,4-dihydroquinazoline-2-carboxylate] | 151 ± 15.7 (≈ 360 µM) | – | – |
| CCOC(=O)c1nc2ccccc2c(=O)n1Cc1cn(-c2ccccc2F)nn1 [Compound 5c, Ethyl 3-((1-(2-fluorophenyl)-1H-1,2,3-triazol-4-yl)methyl)-4-oxo-3,4-dihydroquinazoline-2-carboxylate] | 110 ± 4.8 (≈ 279 µM) | – | – |
| CCOC(=O)c1nc2ccccc2c(=O)n1Cc1cn(-c2cccc(OC)c2)nn1 [Compound 5j, Ethyl 3-((1-(3-methoxyphenyl)-1H-1,2,3-triazol-4-yl)methyl)-4-oxo-3,4-dihydroquinazoline-2-carboxylate] | 340 ± 7.4 (≈ 840 µM) | – | – |
| CCOC(=O)c1nc2ccccc2c(=O)n1Cc1cn(-c2ccccc2Cl)nn1 [Compound 5b, Ethyl 3-((1-(2-chlorophenyl)-1H-1,2,3-triazol-4-yl)methyl)-4-oxo-3,4-dihydroquinazoline-2-carboxylate] | 124 ± 18.4 (≈ 304 µM) | – | – |
| CCOC(=O)c1nc2ccccc2c(=O)n1Cc1cn(-c2ccc(Cl)cc2)nn1 [Compound 5l, Ethyl 3-((1-(4-chlorophenyl)-1H-1,2,3-triazol-4-yl)methyl)-4-oxo-3,4-dihydroquinazoline-2-carboxylate] | 216 ± 3.5 (≈ 526 µM) | – | – |
| CCOC(=O)c1nc2ccccc2c(=O)n1Cc1cn(-c2ccccc2[N+](=O)[O-])nn1 [Compound 5f, Ethyl 3-((1-(2-nitrophenyl)-1H-1,2,3-triazol-4-yl)methyl)-4-oxo-3,4-dihydroquinazoline-2-carboxylate] | 269 ± 5.5 (≈ 641 µM) | – | – |
